# Rows were chosen to be rich in hits. Some 3.6% of all compounds tested hit in one or more screens of this group.
# T cruzi repl = blocks replication of Trypanosoma cruzi; T. cruzi beta-gal in NIH3T3, luminescence, 90 h; inhibition, % (concentration not given with the values); 1.4% of 300,000 active; AID 1885;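 active means mean inhibition across valid replicates above about 55%, limit read from the data; inconclusive means mean below that limit but half or more replicates reach it; inactive means mean below it, under half of replicates reach it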;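 further: signal also drops with host cell toxicity which is not excluded here; 0% = plate median of DMSO wells and 100% = zero luminescence signal; higher percent means less beta-gal luminescence so fewer parasites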
#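 Read-out: Parasite load inhibition, % | Test system: Mouse NIH/3T3 fibroblasts infected with β-gal-expressing T. cruzi Tulahuen C4 | Amount: 5,000 cells/well | Medium: DMEM, 2% fetal bovine serum | Signal: GalScreen β-gal luminescence, detergent lysis, 60 min | Timing: 3 h attach, ≥90 h co-culture | Also added: Tulahuen C4 trypomastigotes, 5000/well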
# SKKanGAS inh = blocks kanamycin growth of S. pyogenes SKKanGAS strain; BacTiter-Glo, 6 h; inhibition, % at 7.5 µM; 1.3% of 300,000 active; AID 1662;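 active means mean replicate score, as percent of positive control median, at least 50; inconclusive means mean below 50 but one replicate at or above 50; inactive means mean and every replicate below 50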;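 further: strain carries kanamycin resistance gene driven by streptokinase promoter and grows in 40 µg/ml kanamycin; loss of luminescence reflects streptokinase promoter inhibition or plain growth inhibition; 0% = median of DMSO wells and 100% = positive control at its reference dose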
# HIF act = HIF pathway transcriptional activation; U2OS HRE-luciferase reporter, luminescence; normalized: DMSO 0%, desferrioxamine 100%; 0.32% of 300,000 active; activation, % at 7.5 µM (by protocol);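 active means mean activation of at least 10% of the iron chelator positive control signal, with at least half of replicates also reaching 10%; inconclusive means mean and replicate majority disagree about reaching 10%; inactive means mean and most replicates under 10%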
# Beta apoptosis = beta cell apoptosis inhibition | INS-1E cytokine-induced death, ATP luminescence, 48 h; percent of positive-control rescue, neutral wells zero | protection from apoptosis, % (no concentration beside the values) | 0.8% of 300,000 active | AID 435005;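 active means Every replicate reaches about 75%, or at least half do and their mean reaches it too, limit read from the data; inconclusive means At least half of replicates reach the limit but their mean does not; inactive means Under half of replicates reach the limit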;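 further: 0% = cytokine-treated negative control wells and 100% = positive control rescue; higher means more ATP so stronger rescue from cytokine killing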
# CSC inhib = cancer stem cell inhibition | cancer stem cell-like cells viability, luminescence | inhibition, % at 7.5 µM | 1.1% of 300,000 active; in the data active means inhibition above about 75%; inconclusive means no clear call, values can overlap the other calls; tested in HMLE shEcad cells
# PfHsp90 set2 = growth inhibition of yeast expressing Plasmodium Hsp90; S. cerevisiae expressing PfHsp90, BacTiter-Glo ATP, 48 h; yeast lacking PDR1 and PDR3 efflux regulators; inhibition, % at 9.4 µM; 0.32% of 310,000 active;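 active means every replicate shows inhibition above about 80%, whatever the replicate mean, limit read from the data; inconclusive means mean inhibition reaches the set limit but some replicate falls short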;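 further: 0% = DMSO neutral controls and 100% = 20 µM radicicol positive controls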
# Active calls of the source: *; ? = inconclusive; . = no result given.
SMILES,T cruzi repl,SKKanGAS inh,HIF act,Beta apoptosis,CSC inhib,PfHsp90 set2
O=C(Nc1nnc(-c2ccncc2)o1)c1ccc(Br)s1,4,53*,0,0,20,-15
COc1ccc(/C=N/Nc2cc(C)nc(NS(=O)(=O)c3ccc(C)cc3)n2)cc1,1,13,0,-4,-2,1
COc1cccc(C(C[N+](=O)[O-])c2c(C)[nH]n(-c3ccccc3)c2=O)c1 (stereo not drawn),-2,7,55*,6,-12,14
Cc1cc(C(=O)COC(=O)Cc2n[nH]c(=O)c3ccccc23)c(C)n1-c1ccc2c(c1)OCCO2,69*,15,-1,-2,9,-20
Cc1ccc(NC(=O)NCC2CCN(Cc3cccc(Cl)c3)CC2)cc1Cl,62*,12,0,120*,?,11
COCCN(C(=O)c1cc2c(s1)CCCCC2)c1c(N)n(Cc2ccccc2)c(=O)[nH]c1=O,9,-6,0,-2,-21,.
CN(C)CCCN(C(=O)c1ccc(S(=O)(=O)N2CCc3ccccc32)cc1)c1nc2c(Cl)cccc2s1,55*,19,0,0,50,14
O=P(CCCCCCCCCP(=O)(c1ccccc1)c1ccccc1)(c1ccccc1)c1ccccc1,61*,36,0,.,38,71
Cc1cccc(C)c1-n1cccc1/C=C1\SC(=S)N(c2cccc(C(=O)O)c2)C1=O,9,111*,0,4,31,-73
OC(COc1ccccc1)CN1CCCC1 (stereo not drawn),-1,0,0,-4,0,-4
CCOC(=O)c1sc2nc(Cc3ccc(Cl)cc3)[nH]c(=S)c2c1C,-3,58*,1,10,-1,-24
O=C(NNc1cc(Cl)cc(Cl)c1)c1cccs1,31,2,0,0,28,13
CC(C)Sc1cc(N2CCCC2)nc(-c2ccccc2)n1,9,69*,0,7,2,-1
CCOC(=O)c1nn(-c2cccc(OC)c2)c2nc(Nc3ccccc3)cc(=O)n12,17,62*,0,0,.,-61
c1ccc(Nc2cccc3ccccc23)cc1,.,.,.,.,.,12
CCSc1nnc(SCC(=O)Nc2cc(C)on2)s1,.,.,.,-3,-18,-7
CC1=CC(C)[C@H](/C=N/n2c(=O)[nH]c3c([nH]c4ccc(C)cc43)c2=O)C(C)C1 (stereo partly drawn),7,1,-1,25,87*,.
CCCC(c1nnnn1Cc1ccco1)N1CCN(c2ccccc2)CC1 (stereo not drawn),-7,3,0,-4,-9,-15
O=C1CCCCC1Nc1ccc(Br)cc1 (stereo not drawn),.,.,.,.,.,-3
COc1ccc(NC(=O)COC(=O)c2ccc(OC)c(S(=O)(=O)N3CCCC3)c2)cc1OC,.,.,.,-5,.,.
Cc1ccc(O)c(NC(=O)c2ccc3c(c2)C(=O)N(Cc2ccco2)C3=O)c1,-12,5,32*,0,5,5
CN1C(=O)/C(=C/c2cn(CC(=O)N3CCCCC3)c3ccccc23)c2ccccc21,18,25,0,0,-2,.
Cc1ccc(S(=O)(=O)Nc2ccc(Cl)cc2)cc1NC(=O)c1cc2c(s1)CCCC2,75*,53*,0,8,20,-9
CN(C)C(=O)c1ccc(NC(=O)COc2ccc([N+](=O)[O-])cc2)cc1,5,-5,0,3,-10,7
COc1ccc(C(=O)CSc2nnc(-c3ccco3)n2C)cc1,-15,3,0,-3,6,27
SMILES,T cruzi repl,SKKanGAS inh,HIF act,Beta apoptosis,CSC inhib,PfHsp90 set2
Cc1cc(C(=O)OCC(=O)NC2(C#N)CCCCC2)c(C)o1,.,.,.,.,.,-31
Cc1ccsc1C(=O)Nc1nnc(-c2ccco2)o1,33,83*,1,-4,-10,-17
O=C(COc1cccc2ccccc12)Nc1cc(Cl)ccc1C(=O)O,-11,39,-1,0,46,-43
COc1ccc(-n2cc(-c3ccc(Br)cc3)[nH]c2=S)cc1,-12,2,5,-12,-13,-16
O=C(CCc1ccc(Oc2cc([N+](=O)[O-])cc([N+](=O)[O-])c2)cc1)NC1CCCC1,63*,15,0,7,-5,6
NC(=S)N/N=C/c1ccccc1O,7,-1,0,92*,8,-16
CN(CCNC(=O)c1cn(C)c2ccc(S(=O)(=O)N(C)C)cc2c1=O)CCc1ccccc1,12,-4,0,-1,-9,.
Cc1ccc(/C=C/C(=O)c2ccccc(=O)c2O)cc1C,59*,97*,4,23,97*,97*
O=C(Cc1cccc(NC(=O)C2CCN(C(=O)C3CCCC3)CC2)c1)Nc1cccc(C(=O)N2CCOCC2)c1,.,.,.,.,.,-4
NC(=O)CC[C@H](NC(=O)OCc1ccccc1)C(=O)OCc1ccc(Cl)cc1,-10,-1,0,1,0,-3
CCCCOc1ncnc2c1[nH]c1ccc(F)cc12,-23,-7,1,110*,?,4
COc1ccc(-c2oc3ccc(-c4cc(OC)c(OC)c(OC)c4)cc3c2C#Cc2ccccn2)cc1,.,.,.,-1,37,7
COc1ccc(NC(=O)c2cccc(-c3ccc(O)cc3)c2)cn1,-3,53*,1,9,86*,-8
c1ccc(-c2cn(-c3ccccc3)c3[n+]2CCCS3)cc1,27,2,0,23,-1,7
CCCCn1c(/C=C/c2ccco2)nc2ccccc21,7,5,-1,-4,17,-6
Cc1cc(C(C)(C)C)ccc1OCC(=O)N/N=C\c1c(C)n(C)n(-c2ccccc2)c1=O,-5,-3,0,-6,.,-23
CCN1/C(=C/c2ccc3cc(C)ccc3[n+]2CC)Sc2cc(C)ccc21,.,.,.,.,.,94*
CCN(CC)C(=O)Cn1c(C)c(/C=C/c2cc[n+](C)cc2)c2ccccc21,5,3,-2,-5,-7,13
O=c1[nH]c(=O)n(-c2ccc(F)cc2)c2c1C(C(F)(F)F)(C(F)(F)F)N=C(c1ccc(F)cc1)N2,-13,4,1,76*,.,-11
C/C(=N\NC(=O)c1cc(-c2cccc(OC(C)C)c2)nc2ccccc12)c1cccnc1,63*,25,0,2,-3,16
CC1(C)Cc2c(c(N3CCOCC3)nc3sc4c(NN)ncnc4c23)CS1,27,17,-1,81*,87*,-5
CN(C)CCCn1c(SCC(=O)N2c3ccccc3Sc3ccccc32)nc2ccccc2c1=O,58*,11,0,-1,30,-2
O=C(NCC1CCCO1)c1cc2nc(-c3ccco3)cc(C(F)(F)Cl)n2n1 (stereo not drawn),8,0,0,-2,15,-9
O=C(COc1ccc(S(=O)(=O)N2CCOCC2)cc1)NC1CC1,-13,5,-21,-13,-1,36
COc1cc(C=C(c2nc3ccccc3s2)c2nc3ccccc3s2)ccc1O,35,18,0,-2,94*,4
O=C(CSc1nccc(=O)[nH]1)Nc1ccc(N2CCOCC2)cc1,-6,2,-1,7,-16,10

# Assay outcomes: PubChem BioAssay, Broad Institute
